Results published in ChEMBL document CHEMBL1134010, “Syntheses and antifungal activities of novel 3-amido bearing pseudomycin analogues” (Bioorg Med Chem Lett, 2001).
In brackets after ≈: the same amount, converted by molar mass.

Key:
Type in all cases: functional
Candida albicans [1] = assay: In vitro minimum inhibitory concentration (MIC) against Candida albicans.
Method in brief: (§1)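 Tested against Candida albicans, Cryptococcus neoformans and Aspergillus fumigatus, with PSB as positive control. MIC is taken as the lowest drug concentration giving 90–100% inhibition of visible growth relative to drug-free controls.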

Candida albicans [2] = assay: In vivo efficacy against murine Candidiasis dosed four times by intraperitoneal administration post-infection using Reed and Muench method.; conditions: ip
Method in brief: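 Systemic candidiasis in mice, with PSB and amphotericin B as positive controls. Analogues were given at 20, 10 and 5 mg/kg, four doses at 0, 4, 24 and 48 post-infection. ED50 is the dose giving 50% survival relative to untreated infected animals, calculated by the Reed and Muench method.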

Aspergillus fumigatus = assay: In vitro minimum inhibitory concentration (MIC) against Aspergillus fumigatus.; method in brief: as §1
Cryptococcus neoformans = assay: In vitro minimum inhibitory concentration (MIC) against Cryptococcus neoformans.; method in brief: as §1

MIC (Candida albicans [1]) [µg/mL]	MIC (Aspergillus fumigatus) [µg/mL]	MIC (Cryptococcus neoformans) [µg/mL]	Structure (SMILES)	ED50 (Candida albicans [2]) [mg/kg]
0.312 (≈ 0.244 µM)	> 20	< 0.01	C/C=C1\NC(=O)[C@H]([C@H](C)O)NC(=O)[C@H](CCN)NC(=O)[C@H](CCCCN)NC(=O)[C@H](CC(=O)NCCCCC)NC(=O)[C@@H](CCN)NC(=O)[C@@H](NC(=O)C[C@H](O)CCCCCCCCCCC)COC(=O)[C@H]([C@H](O)CCl)NC(=O)[C@H]([C@H](O)C(=O)O)NC1=O	8.5
5 (≈ 3.63 µM)	> 20	0.01 (≈ 0.00726 µM)	C/C=C1\NC(=O)[C@H]([C@@H](C)O)NC(=O)[C@H](CCN)NC(=O)[C@H](CCCCN)NC(=O)[C@H](CC(=O)N[C@@H](CCCN=C(N)N)C(=O)OC)NC(=O)[C@@H](CCN)NC(=O)[C@@H](NC(=O)C[C@H](O)CCCCCCCCCCC)COC(=O)[C@H]([C@H](O)CCl)NC(=O)[C@H]([C@H](O)C(=O)O)NC1=O	< 5
5 (≈ 4.1 µM)	> 20	0.312 (≈ 0.256 µM)	C/C=C1\NC(=O)[C@H]([C@H](C)O)NC(=O)[C@H](CCN)NC(=O)[C@H](CCCCN)NC(=O)[C@H](CC(=O)NC)NC(=O)[C@@H](CCN)NC(=O)[C@@H](NC(=O)C[C@H](O)CCCCCCCCCCC)COC(=O)[C@H]([C@H](O)CCl)NC(=O)[C@H]([C@H](O)C(=O)O)NC1=O	7.4
5 (≈ 3.75 µM)	20 (≈ 15 µM)	< 0.01	C/C=C1\NC(=O)[C@H]([C@H](C)O)NC(=O)[C@H](CCN)NC(=O)[C@H](CCCCN)NC(=O)[C@H](CC(=O)NCCCCCCN(C)C)NC(=O)[C@@H](CCN)NC(=O)[C@@H](NC(=O)C[C@H](O)CCCCCCCCCCC)COC(=O)[C@H]([C@H](O)CCl)NC(=O)[C@H]([C@H](O)C(=O)O)NC1=O	< 5
5 (≈ 3.96 µM)	20 (≈ 15.8 µM)	< 0.01	C/C=C1\NC(=O)[C@H]([C@H](C)O)NC(=O)[C@H](CCN)NC(=O)[C@H](CCCCN)NC(=O)[C@H](CC(=O)NCCCC)NC(=O)[C@@H](CCN)NC(=O)[C@@H](NC(=O)C[C@H](O)CCCCCCCCCCC)COC(=O)[C@H]([C@H](O)CCl)NC(=O)[C@H]([C@H](O)C(=O)O)NC1=O	5.9
> 20	> 20	1.25 (≈ 0.928 µM)	C/C=C1\NC(=O)[C@H]([C@H](C)O)NC(=O)[C@H](CCN)NC(=O)[C@H](CCCCN)NC(=O)[C@H](CC(=O)NCCCCCCCCCC)NC(=O)[C@@H](CCN)NC(=O)[C@@H](NC(=O)C[C@H](O)CCCCCCCCCCC)COC(=O)[C@H]([C@H](O)CCl)NC(=O)[C@H]([C@H](O)C(=O)O)NC1=O	> 20
10 (≈ 8.1 µM)	10 (≈ 8.1 µM)	< 0.01	C/C=C1\NC(=O)[C@H]([C@H](C)O)NC(=O)[C@H](CCN)NC(=O)[C@H](CCCCN)NC(=O)[C@H](CC(=O)N(C)C)NC(=O)[C@@H](CCN)NC(=O)[C@@H](NC(=O)C[C@H](O)CCCCCCCCCCC)COC(=O)[C@H]([C@H](O)CCl)NC(=O)[C@H]([C@H](O)C(=O)O)NC1=O	< 4.5
20 (≈ 15.3 µM)	5 (≈ 3.83 µM)	< 0.01	C/C=C1\NC(=O)[C@H]([C@H](C)O)NC(=O)[C@H](CCN)NC(=O)[C@H](CCCCN)NC(=O)[C@H](CC(=O)NCCCCN(C)C)NC(=O)[C@@H](CCN)NC(=O)[C@@H](NC(=O)C[C@H](O)CCCCCCCCCCC)COC(=O)[C@H]([C@H](O)CCl)NC(=O)[C@H]([C@H](O)C(=O)O)NC1=O	< 5
10 (≈ 7.42 µM)	> 20	< 0.01	C/C=C1\NC(=O)[C@H]([C@H](C)O)NC(=O)[C@H](CCN)NC(=O)[C@H](CCCCN)NC(=O)[C@H](CC(=O)NCCCCCCCN(C)C)NC(=O)[C@@H](CCN)NC(=O)[C@@H](NC(=O)C[C@H](O)CCCCCCCCCCC)COC(=O)[C@H]([C@H](O)CCl)NC(=O)[C@H]([C@H](O)C(=O)O)NC1=O	< 4
20 (≈ 15.2 µM)	> 20	0.625 (≈ 0.474 µM)	C/C=C1\NC(=O)[C@H]([C@H](C)O)NC(=O)[C@H](CCN)NC(=O)[C@H](CCCCN)NC(=O)[C@H](CC(=O)NCCCCCCCC)NC(=O)[C@@H](CCN)NC(=O)[C@@H](NC(=O)C[C@H](O)CCCCCCCCCCC)COC(=O)[C@H]([C@H](O)CCl)NC(=O)[C@H]([C@H](O)C(=O)O)NC1=O	> 20
5 (≈ 3.87 µM)	> 20	0.156 (≈ 0.121 µM)	C/C=C1\NC(=O)[C@H]([C@H](C)O)NC(=O)[C@H](CCN)NC(=O)[C@H](CCCCN)NC(=O)[C@H](CC(=O)NCCCCCC)NC(=O)[C@@H](CCN)NC(=O)[C@@H](NC(=O)C[C@H](O)CCCCCCCCCCC)COC(=O)[C@H]([C@H](O)CCl)NC(=O)[C@H]([C@H](O)C(=O)O)NC1=O	> 12
